Measurements taken from ChEMBL document CHEMBL1156684, “Non-nucleoside HIV-1 reverse transcriptase inhibitors. Part 11: structural modulations of diaryltriazines with potent anti-HIV activity” (Eur J Med Chem, 2008).

Tests used:
[1] = test system: Human immunodeficiency virus 1; experiment: Antiviral activity against HIV 3B in human MT4 cells assessed as inhibition of viral replication by MTT assay; assay type: functional, organism-based; conditions: Human immunodeficiency virus 1, 3B
In short: (§1)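 MT-4 cells at 1 × 10⁵ cells/ml infected with HIV at multiplicity of infection 0.02 (virus stocks titrated in MT-4 cells as CCID₅₀), then plated immediately with serial compound dilutions (DMSO stocks at 50 mM or higher). Viable cells counted by MTT after 4 days at 37 °C. IC₅₀ is the concentration protecting 50% of cells from viral cytopathogenicity.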

[2] = Selectivity index, ratio of CC50 for human MT4 cells to IC50 for HIV1 3B; assay type: functional
In short: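 Ratio CC₅₀/IC₅₀. CC₅₀ is from MTT viability of MT-4 cells and IC₅₀ from MTT protection of HIV-infected MT-4 cells (MOI 0.02), both after 4 days at 37 °C.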

[3] = Cytotoxicity against human MT4 cells after 4 days by MTT assay; assay type: cell-based
In short: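 Uninfected MT-4 cells exposed to graded compound concentrations (DMSO stocks at 50 mM or higher) for 4 days at 37 °C. Viability read by MTT. CC₅₀ is the concentration reducing MT-4 cell viability by 50%.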

[4] = test system: Human immunodeficiency virus 2; experiment: Antiviral activity against HIV2 ROD in human MT4 cells assessed as inhibition of viral replication by MTT assay; assay type: functional, organism-based; conditions: Human immunodeficiency virus 2, ROD; in short: as §1

Structure (SMILES) | IC50 [1] | Ratio CC50/IC50 [2] | CC50 at 96 h [3] | IC50 [4]
CNc1nc(Nc2ccc(C#N)cc2)nc(Oc2ccc3ccccc3c2Br)n1 | 0.0093 µM | 15400 | 143 µM | ≥ 28.2 µM
N#Cc1ccc(Nc2nc(N)nc(Oc3cccc4ccccc34)n2)cc1 | 0.107 µM | 364 | 39.1 µM | > 39.1 µM
CNc1nc(Nc2ccc(C#N)cc2)nc(Oc2ccc3cc(Br)ccc3c2)n1 | 0.284 µM | 685 | 194 µM | > 194 µM
CC(C)Nc1nc(Nc2ccc(C#N)cc2)nc(Oc2ccc3ccccc3c2Br)n1 | 1.06 µM | 39 | 41.5 µM | > 41.5 µM
CNc1nc(Nc2ccc(C#N)cc2)nc(Oc2ccc(Cl)c3ccccc23)n1 | 0.093 µM | 2111 | 197 µM | > 197 µM
N#Cc1ccc(Nc2nc(N=[N+]=[N-])nc(Oc3ccc4ccccc4c3Cl)n2)cc1 | 0.06 µM | 4270 | 256 µM | 6.17 µM
CCCNc1nc(Nc2ccc(C#N)cc2)nc(Oc2ccc3ccccc3c2Br)n1 | 0.203 µM | >1294 | > 263 µM | ≥ 58.3 µM
CNc1nc(Nc2ccc(C#N)cc2)nc(Oc2cccc3ccccc23)n1 | 0.186 µM | 163 | 30.3 µM | > 30.3 µM
CCNc1nc(Nc2ccc(C#N)cc2)nc(Oc2ccc(Cl)c3ccccc23)n1 | 0.733 µM | 285 | 208 µM | > 208 µM
CC(C)Nc1nc(Nc2ccc(C#N)cc2)nc(Oc2ccc3cc(Br)ccc3c2Br)n1 | 0.693 µM | >302 | ≥ 209 µM | 9.71 µM
O=c1[nH]cnc2c1ncn2[C@H]1CC[C@@H](CO)O1 [DIDANOSINE] | – | >=98 | ≥ 529 µM | –
Cc1ccnc2c1NC(=O)c1cccnc1N2C1CC1 [NEVIRAPINE] | – | >800 | > 200 µM | –
CNc1nc(Nc2ccc(C#N)cc2)nc(Oc2ccc3cc(Br)ccc3c2Br)n1 | 0.0184 µM | 5018 | 92.8 µM | > 91.9 µM
CCCNc1nc(Nc2ccc(C#N)cc2)nc(Oc2ccc(Cl)c3ccccc23)n1 | 1.63 µM | 111 | 182 µM | 45.6 µM
CCCNc1nc(Nc2ccc(C#N)cc2)nc(Oc2ccc3cc(Br)ccc3c2Br)n1 | 0.256 µM | 524 | 134 µM | 6.59 µM
N#Cc1ccc(Nc2nc(N)nc(Oc3ccc4ccccc4c3)n2)cc1 | 0.09 µM | 471 | 42.2 µM | ≥ 11.5 µM
CNc1nc(Nc2ccc(C#N)cc2)nc(Oc2ccc3ccccc3c2Cl)n1 | 0.0118 µM | 14412 | 171 µM | > 171 µM
CCCNc1nc(Nc2ccc(C#N)cc2)nc(Oc2cccc3ccccc23)n1 | 2.7 µM | 11 | 29.5 µM | > 73.2 µM
CCNc1nc(Nc2ccc(C#N)cc2)nc(Oc2ccc3ccccc3c2Cl)n1 | 0.114 µM | 1642 | 188 µM | 16 µM
N#Cc1ccc(Nc2nc(N)nc(Oc3ccc4cc(Br)ccc4c3)n2)cc1 | 0.0808 µM | 3019 | 243 µM | 19.7 µM
N#Cc1ccc(Nc2nc(N)nc(Oc3ccc4ccccc4c3Cl)n2)cc1 | 0.0287 µM | 2872 | – | ≥ 5.3 µM
N#Cc1ccc(Nc2nc(N)nc(Oc3ccc4ccccc4c3Br)n2)cc1 | 0.0094 µM | 14094 | 133 µM | 20.2 µM
N#Cc1ccc(Nc2nc(N)nc(Oc3ccc4cc(Br)ccc4c3Br)n2)cc1 | 0.0195 µM | 12475 | 244 µM | 10.5 µM
CCCNc1nc(Nc2ccc(C#N)cc2)nc(Oc2ccc3ccccc3c2Cl)n1 | 0.187 µM | >1547 | > 290 µM | ≥ 43.6 µM
CCNc1nc(Nc2ccc(C#N)cc2)nc(Oc2ccc3cc(Br)ccc3c2Br)n1 | 0.156 µM | 477 | 74.4 µM | > 74.5 µM
N#Cc1ccc(Nc2nc(N)nc(Oc3ccc(Cl)c4ccccc34)n2)cc1 | 0.062 µM | 3775 | 237 µM | ≥ 12.6 µM
CNc1nc(Nc2ccc(C#N)cc2)nc(Oc2ccc3ccccc3c2)n1 | 0.26 µM | 968 | 250 µM | > 251 µM
